Screening results: PubChem, several laboratories
aDG glyco act – alpha-DG glycosylation activation; Pro5-aDG cells, alpha-DG glycosylation AlphaScreen (IIH6); 0% Pro5, 100% B10-LARGE cell signal; activation, % at 10 µM; 360,000 tested, 0.22% active; AID 624168;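 active = activation of at least 8% versus controls, or a plate z-score of at least 8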;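 note: Pro5 are CHO cells carrying HIG-tagged alpha-DG that lacks glycosylation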
MPTP inh – inhibitors of mitochondrial permeability transition pore. isolated mouse mitochondria, Ca2+ swelling absorbance, 30 min. inhibition, % at 10 µM. 360,000 tested, 1.4% active;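 active = inhibition of 50% or more, scaled per plate between neutral and stimulator controls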;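 note: 0% = DMSO wells given calcium and 100% = 1 mM EGTA wells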
procasp3 activ – activators of human procaspase-3; P42574; recombinant procaspase-3 D3A, Ac-DEVD-pNA absorbance 405 nm; activation, % at 8.5 µM; 330,000 tested, 0.11% active;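 active = activation above the mean of all tested compounds plus 3 SD, cut at about 21% in these data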;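 note: 0% = DMSO alone and 100% = DMSO wells spiked with extra 5 µM PC-3 D3A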
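Assay system: Autoprocessing-dead procaspase-3 D3A mutant enzyme; also added: Ac-DEVD-pNA; doses: one concentration, 8.5 µM nominal, 0.8% DMSO; times: 1 h compound preincubation, 2 h substrate hydrolysis at 25 °C; technique: 405 nm absorbance of p-nitroaniline, reads at 0 and 120 min; measure: % activation between DMSO and enzyme-spiked controls; repeats: single replicate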
NR3A LBD binder – NR3A (human) ligand-binding domain modulation; NR3A LBD differential scanning fluorimetry, Tm shift; 0% = protein alone, 100% = glycine-bound protein; Tm shift relative to glycine control, % at 25 µM; 340,000 tested, 2.5% active; AID 1259313;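 active = melting temperature shift of at least 10% of the positive control shift, at one fixed dose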
proCasp7 act – counter-screen: procaspase-7 (human) activation; AID 463210; 330,000 tested, 0.093% active; P55210; activation, % at 8.5 µM; recombinant procaspase-7, Ac-DEVD-pNA absorbance 405 nm; D23A/D198A/D206A triple mutant, cannot self-cleave; scale: DMSO 0, 5 µM enzyme 100;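 active = percent activation above the screen-wide mean plus 3 SD, cut at about 25% in these data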
Target sequence (P55210 whole entry D23A/D198A/D206A): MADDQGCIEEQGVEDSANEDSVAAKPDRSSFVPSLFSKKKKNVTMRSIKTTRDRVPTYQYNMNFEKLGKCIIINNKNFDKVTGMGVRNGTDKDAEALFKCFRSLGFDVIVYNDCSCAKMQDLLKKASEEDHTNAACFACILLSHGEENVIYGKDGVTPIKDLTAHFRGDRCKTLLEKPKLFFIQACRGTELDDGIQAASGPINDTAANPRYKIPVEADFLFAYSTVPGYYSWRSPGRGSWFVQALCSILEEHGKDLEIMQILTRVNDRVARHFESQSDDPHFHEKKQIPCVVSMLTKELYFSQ
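System: Uncleavable procaspase-7 mutant enzyme; Amount: 2 µM procaspase-7 mutant as dispensed; Schedule: 1 h compound preincubation, 2 h substrate cleavage, 25 °C; Measured by: 405 nm absorbance of p-nitroaniline; Evaluation: percent activation from buffer-corrected 0–120 min absorbance change; Control set: low DMSO alone, high DMSO plus 5 µM PC-7.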
MPTP counter – membrane potential counter-screen of mitochondrial pore inhibitors | shares compounds with MPTP inh | isolated mitochondria, Rhodamine 123 fluorescence | inhibition, % at 10 µM | 5,000 tested, 78% active | AID 624504; in the data active = inhibition above about 22%;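 note: 0% = DMSO vehicle and 100% = positive control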
MPTP abs DR – MPTP inhibition, dose response swelling confirmation. shares compounds with MPTP inh. isolated mitochondria swelling, absorbance. IC50, µM. 780 tested, 58% active. AID 651561; in the data active = IC50 below about 20 µM
MPTP cs DR – MPTP inhibitor counter-screen activity, dose response | AID 651564 | isolated mitochondria counterscreen, fluorescence read-out | 780 tested, 49% active | IC50, µM | shares compounds with MPTP inh; in the data active = IC50 below about 80 µM
Active calls of the source: *; i = inactive; . = no result shown. This is a sample that favours compounds with a hit; in the whole collection about 3.7% have one here.

SMILES	aDG glyco act	MPTP inh	procasp3 activ	NR3A LBD binder	proCasp7 act	MPTP counter	others
COc1cccc(CNc2cnc3ccccc3c2)c1O	2	62*	1	5	-1	62*
CC(C)NC(=O)Nc1ccc2c(c1)C(=O)N([C@H](C)CO)C[C@H](C)[C@@H](CN(C)S(=O)(=O)c1ccccc1)O2	0	1	-5	0	2	.
C/C(=N\NC(=O)c1ccccc1O)C1C(=O)c2ccccc2C1=O	0	64*	-5	12*	2	70*
Fc1ccc(F)c(NC(=S)NCCc2ccccc2)c1	4	6	-3	0	-7	.
C[C@@H]1OC(C2CCCCC2)N(C)[C@H]2C[C@H]3c4[nH]c5ccccc5c4CCN3C[C@@H]12 (some centres not stated)	0	1	.	.	.	.
CC(C)[C@H](NC(=O)c1ccc(Cl)c([N+](=O)[O-])c1)C(=O)NCc1ccc(Cl)cc1Cl	0	86*	2	1	8	93*
COc1ccc(CCNC(=O)c2cc(-c3cc(Cl)cc(Cl)c3)oc2C)cc1	0	77*	7	0	-1	21*
CC(=O)NC1CC2CCCC(C1)N2C(=O)Nc1ccc(Cl)cc1 (configuration not stated)	0	-1	.	.	.	.
COC(=O)c1sccc1NS(=O)(=O)c1ccccc1[N+](=O)[O-]	0	-1	.	0	.	.
CCC(C)CN1C(=O)CSCC1(C)C(=O)NC(C)C (configuration not stated)	0	0	.	.	.	.
FC(F)(F)c1nc(N2CCCC2)ncc1-c1nnnn1-c1ccccc1	2	73*	11	0	11	65*
CCCCN(C=O)c1c(CC)nc2ccc(C(=O)N(C)Cc3ccco3)cn12	0	-1	.	.	.	.
CC(C)(C)OC(=O)C[C@@H]1C/C=C\C[C@@H](CC(=O)N(CCO)Cc2ccccc2)C(=O)N[C@@H](c2ccccc2)COC1=O	0	1	-2	-2	5	.
CN1CCN(CCCN2c3ccccc3Sc3ccc(Cl)cc32)CC1	0	92*	-7	-2	9	-19
COc1ccc(Cl)c2sc(N(CCN(C)C)C(=O)c3ccc4c(c3)OCCO4)nc12	0	74*	-1	.	3	-13	MPTP abs DR=i;MPTP cs DR=50*
CC[C@H](C)Cc1cn([C@@H](CCCN=C(N)N)C(=O)NCCCCCCCCCCC(=O)N2CCNCC2)nn1	0	86*	4	0	8	-15	MPTP abs DR=11*;MPTP cs DR=76*
O=C1Nc2ccccc2C1=Nc1ccccc1-c1ccccc1	1	-1	.	0	.	.
Cc1ccccc1C(C)NS(=O)(=O)c1ccc2c(c1)OCCO2 (configuration not stated)	0	6	-1	2	-9	.
Cc1csc2c(N3CCN(C(=O)c4ccc(C(C)(C)C)cc4)CC3)ncnc12	1	96*	3	-1	-1	83*
CC(C=NNc1ccc([N+](=O)[O-])cn1)=Cc1ccccc1	0	2	.	1	.	.
O=[N+]([O-])c1ccc2[nH]c(=S)sc2c1	0	57*	.	2	.	77*
Cc1c(Cl)cccc1NC(=S)N1CCCN(Cc2ccccc2F)C1	0	69*	4	-2	8	74*
C(=N\Nc1nc2ccccc2[nH]1)/c1ccccc1	1	-1	6	-9	3	.
Cc1c(Cl)cccc1NC(=S)NNc1ncc(C(F)(F)F)cc1Cl	0	60*	1	0	-7	76*
